# Screening data (PubChem)
# Hits are enriched below; roughly 3.5% of the tested compounds scored in any of these assays.
# PGC1a acetyl inh: lowers PGC1a acetylation signal in U2OS cells; 0.17% of 350,000 active; inhibition, % at 15.6 µM; AlphaScreen anti-acetyl-lysine; with virally co-expressed GCN5 acetyltransferase;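 active means every replicate shows inhibition of at least 40%; inconclusive means mean inhibition at least 40% but some replicate below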;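 further: 0% = neutral control wells and 100% = positive control wells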
# ERAP1 inh: blocks human ERAP1 aminopeptidase activity; Q9NZ08; inhibition, % at 10.7 µM; recombinant ERAP1, Leu-AMC fluorescence, 60 min; 0.15% of 340,000 active; AID 652197;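 active means mean replicate inhibition of at least 30%, or all replicates individually reaching that 30% level; inactive means mean below 30% and not every replicate reaching it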;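 further: 0% = neutral control wells and 100% = L-leucinethiol positive control wells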
# Cneo AK release: Cryptococcus neoformans lysis via adenylate kinase release | 0.2% of 360,000 active | lysis activity, % at 15 µM | C. neoformans lysis, adenylate kinase release luminescence, 4 h; normalised: neutral wells 0, clomiphene wells 100;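 active means mean lysis activity across replicates of at least 80%, whatever share of replicates individually reach that level; inactive means mean lysis activity below 80%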
#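 read-out = cell lysis signal | test system = log-phase Cryptococcus neoformans yeast cells | input = cells at 5 × 10^6 per mL | medium = fresh YPD growth medium | signal = luminescent adenylate kinase detection reagent | timing = 4 h at 37 °C static, read 1 h later | dosing = single dose | controls = Clomiphene as positive lysis control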
# Env fusion inh: inhibitors of HIV Env-mediated cell fusion; 1.1% of 360,000 active; inhibition, % at 12.3 µM; AID 651610; HeLa-JRFL Env/CEM21 cell fusion, luciferase;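 active means mean replicate inhibition score of at least 50 and every replicate individually at or above 50; inconclusive means only one of the two criteria met; inactive means mean below 50 and not all replicates reaching 50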;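 further: 0% = plate neutral controls and 100% = maraviroc near 300 nM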
# FGF22 binding: binders of recombinant human FGF22 by thermal shift; 1.5% of 340,000 active; activity (Tm shift, normalised), % at 9.99 µM; SYPRO orange fluorescence; percent of sucrose octasulfate shift, DMSO zero; Q9HCT0; AID 651658;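 active means mean Tm shift, scaled 0 neutral to 100 positive control, at about 1.3% or above, every replicate too, limit read from the data; inconclusive means no clear call, values can overlap the other calls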
# Target sequence (Q9HCT0 whole entry, looked up): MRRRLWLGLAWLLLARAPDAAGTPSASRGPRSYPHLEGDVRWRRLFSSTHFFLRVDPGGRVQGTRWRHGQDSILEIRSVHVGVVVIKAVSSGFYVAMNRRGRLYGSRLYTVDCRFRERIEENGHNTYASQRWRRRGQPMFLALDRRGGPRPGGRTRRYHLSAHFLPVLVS
# Ecoli rRNA inh: inhibits bacterial ribosomal RNA function over humanized ribosomes | E. coli WT GFP vs humanized-ribosome RFP mutants, fluorescence, 24 h; stronger effect = lower value; DMSO median 0, no signal -100 | GFP signal change (wild-type ribosome), % (no concentration beside the values) | 1.6% of 350,000 active;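 active means significant combined selectivity score with lowered wild-type GFP, culture density cut under 30%, mutant RFP and density less affected; inactive means any of these conditions unmet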
# Active calls of the source: *; ? = inconclusive; . = no result shown; [ ] = remark or other dose.
SMILES,PGC1a acetyl inh,ERAP1 inh,Cneo AK release,Env fusion inh,FGF22 binding,Ecoli rRNA inh
COc1ccc2sc(N(CCCN(C)C)C(=O)c3ccc(S(=O)(=O)N4CCc5ccccc5C4)cc3)nc2c1,22.0,-0.3,0.3,102.4*,-0.8,-0.4
COCC(=O)N1CC[C@H]2[C@@H]1c1cc(-c3cccc(F)c3)ccc1N(C)[C@H]2CO,-0.5,0.0,-3.0,.,-0.2,-6.9
CCn1ncc(C2=NOC(C(=O)Nc3ccc(C)cc3)C2)c1C (stereo unspecified),-5.9,.,.,42.0*,.,.
Cc1cc(N2CCCC2=O)cc(C)c1S(=O)(=O)NCCOc1ccc(C(C)(C)C)cc1,2.8,4.9,0.0,84.8*,.,-4.7
Cc1cccc(OCC(=O)N2CCN(S(C)(=O)=O)CC2)c1,5.5,-4.0,.,1.6,43.1*,9.7
COCC#Cc1ccc2c(c1)O[C@@H](CN(C)Cc1ccc3c(c1)OCO3)[C@@H](C)CN([C@@H](C)CO)S2(=O)=O,-11.4,-3.5,3.1,-4.3[16.7 µM],0.1,-1.6
C[C@@H]1CN([C@H](C)CO)C(=O)c2cccc(NC(=O)Nc3ccccc3)c2O[C@@H]1CN(C)Cc1ccc(Cl)c(Cl)c1,24.2,4.0,101.1*,-89.7[16.7 µM],0.0,-6.2
CCOC(=O)N1CCC(c2[nH][nH]c(=O)c2C)CC1,0.3,.,-4.3,-17.9,.,.
COc1ccc(/C=N/NC(=O)CN2CCCCCCC2)c(C)c1C,7.5,2.5,.,-22.8,40.4,13.5
CCc1ccc(C2=CC(c3cc(Br)ccc3F)n3ncnc3N2)cc1 (stereo unspecified),-0.9,.,-8.1,25.9,.,.
CNc1nc(NCCOC23CC4CC(CC(C4)C2)C3)nc(OCC(F)(F)F)n1,2.2,.,.,.,.,.
Cc1ccc(C(=O)OCC(=O)c2ccc(Br)cc2)cc1S(=O)(=O)N1CCOCC1,12.6,-2.8,-1.1,-3.0,-0.1,-3.5
C[C@@H]1CCCCO[C@H](CN(C)Cc2ccccc2)[C@@H](C)CN([C@H](C)CO)C(=O)c2cc(NS(=O)(=O)c3cccs3)ccc2O1,-7.0,-10.3,-1.9,-28.4[16.7 µM],0.0,0.9
CC(C)C[C@H](NC(=O)c1ccc(OC2CCN(C(=O)C3CC3)CC2)cc1)C(N)=O,.,0.6,.,-2.9,.,4.4
CCCC(=O)NC(c1cccc([N+](=O)[O-])c1)c1ccc2cccnc2c1O (stereo unspecified),29.6,2.3,-1.1,92.0*,0.1,-40.8
Cc1cc(NS(=O)(=O)c2ccc(NC(=O)CSc3nc4sc(C)c(C)c4c(=O)[nH]3)cc2)no1,-4.4,-7.5,.,5.4,0.2,9.7
CCCCC(c1nnnn1C1CCCC1)N1CCN(C2CCCCC2)CC1 (stereo unspecified),0.8,.,2.2,.,.,.
O=C(OCc1nnc(-c2ccccc2)o1)c1cccnc1Cl,6.7,0.3,.,7.6,0.1,-0.9
O=C(Cn1c(NCCO)nc2ccccc21)NCC1CCCO1 (stereo unspecified),-2.1,-0.6,-0.5,17.9,43.1*,9.8
O=S(=O)(Nc1ccc(-c2csc(-c3ccccc3)n2)cc1)c1ccc(F)cc1,-10.3,.,-2.7,.,.,.
CCCCn1c(N)c(N(CC)C(=O)c2ccco2)c(=O)[nH]c1=O,-3.8,83.9*,-0.3,.,-0.2,5.5
O=[N+]([O-])c1ccc(C(O)C(CO)NC(=S)Nc2ccccc2)cc1 (stereo unspecified),.,1.3,.,16.2,-0.1,-44.1*
CCC/C(=N/NC(=O)c1cccc(Cl)c1)c1ccccc1,-1.7,.,4.6,6.5,.,.
CCOC(=O)c1sc(CS(=O)(=O)c2ccc(Cl)cc2)nc1C,1.8,-2.2,.,0.9,-0.1,9.8
O=C(C1CCCN1S(=O)(=O)c1cccc2nsnc12)N1CCN(c2ccc(F)cc2)CC1 (stereo unspecified),-4.6,-0.7,-0.7,8.4,-0.1,-1.9
SMILES,PGC1a acetyl inh,ERAP1 inh,Cneo AK release,Env fusion inh,FGF22 binding,Ecoli rRNA inh
CCn1c2ccccc2c2cc(NC(=O)CSc3nnc(-c4cccc(OC)c4)n3N)ccc21,-5.5,.,-1.6,135.4*,.,.
COc1ccc(C(=O)c2cn[nH]c2-c2cc(C)ccc2O)cc1,.,-2.8,-1.0,5.2,0.0,-16.1*
C=CC[C@@H](CC(=O)N[C@@H](CO)Cc1ccccc1)C(=O)N[C@@H](COC(=O)[C@H](CC=C)CC(=O)OC(C)(C)C)Cc1c[nH]c2ccccc12,-4.3,-1.4,-0.4,-144.5,0.4,9.6
COc1ccc(S(=O)(=O)N(C)CC(=O)Nc2ccc(C)cc2)cc1OC,-14.6,0.1,.,12.0,43.0*,-5.5
Clc1ccc(CN=C2Nc3ccccc3CS2)cc1,3.6,.,-2.3,-241.2,.,.
O=C(NC[C@H]1[C@@H](c2ccccc2)[C@@H](CO)N1C(=O)C1CCC1)NC1CCCC1,2.8,.,97.4*,.,.,-1.1
O=C1c2ccccc2NC(c2cccc(O)c2)N1NS(=O)(=O)c1ccccc1 (stereo unspecified),0.0,38.4*,-0.5,7.7,0.3,-2.0
O=C1C(Sc2ccccc2)=C[C@@]2(O)CC[C@@H](O)[C@]1(Sc1ccccc1)[C@H]2O,.,.,.,-10.8,-0.3,-23.2*
CCCCN(C(=O)c1cc(S(=O)(=O)N2CCCCCC2)ccc1OC)c1ccccc1,.,0.9,-2.7,93.3*,-0.3,-11.4
N#Cc1ccc(-c2nc3ccc(Br)cn3c2Cc2cccc(Cl)c2)cc1,-12.8,-4.5,-1.2,-103.2,0.0,-28.3
COc1cc2c(oc(=O)c3cc(C)cc(OC)c32)c2c(C3OC(C)C(O)C(C)(O)C3O)ccc(O)c12 (stereo unspecified),3.1,6.9,.,56.3*,-1.4,7.7
CCc1nc2ccc(C(=O)N3CCN(C(=O)c4ccco4)CC3)cn2c1N(CCC(C)C)CCN(C)C,4.5,-2.3,1.9,-56.4,-0.4,8.0
Cc1cccc(C)c1NC(=O)C1(C)CCC(=O)N1C1CCN(Cc2ccccc2)CC1 (stereo unspecified),-5.1,-5.3,-2.1,5.0,0.2,1.8
Cc1ccnc(NC(=O)c2cccc([N+](=O)[O-])c2C)c1,.,0.8,.,5.9,43.2*,7.7
O=C(c1ccc([N+](=O)[O-])cc1)N(Cc1ccccc1)Cc1ccccc1,-4.7,-1.7,2.5,-12.3,0.0,-25.8*
Cc1ccc(-c2cnc3c(c2)C(=O)N([C@@H](C)CO)C[C@@H](C)[C@H](CN(C)C)O3)cc1,109.0*,2.9,-2.4,-2.6[16.7 µM],0.2,3.2
O=C(c1cc(COc2ccc3ncccc3c2)on1)N1CCC[C@H]1CO,-1.2,1.4,3.3,58.7*,0.6,-2.9
COc1ccc(N2CCn3c2nc2c3c(=O)n(CCCc3ccccc3)c(=O)n2C)c(OC)c1,17.8,4.4,.,73.3*,.,2.9
CCOc1ccc2ccc(OCC)c(/C=N/n3cnnc3)c2c1,.,-0.4,-1.5,-16.7,0.0,-26.8*
O=C(CN1CCCCCCC1)NC(=O)NC1CCCCC1,-2.1,3.3,.,2.5,0.0,2.2
CC(=O)Nc1ccc(/C=N/Nc2nc3ccccc3[nH]2)cc1,.,-30.9,.,3.8,0.2,-21.3*
C=CCN1CCc2nc(N)sc2CC1,8.0,7.3,-2.6,8.2,-0.2,.
O=C(NC1CCCC1)C(c1ccccc1)n1c(Cc2cc(F)cc(F)c2)nc2ccccc21 (stereo unspecified),.,-2.2,.,70.9*,0.1,-7.2
CCCCNC(=O)Cc1ccc(Br)cc1,.,-2.2,.,-8.4,43.7*,16.2
